Data set [1] relates to Panel NCI-60 (60 carcinoma cell lines). The data set is described as follows: Cytotoxicity against human NCI-60 cells assessed as reduction in cell viability at 10 uM incubated for […]. The class given is functional. Put shortly:
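NCI DTP one-dose screen: single 10 μM dose, […], across the 60-line panel (some lines absent when unavailable). Cells kept in RPMI 1640 with 5% FBS and 2 mM L-glutamine, seeded at 5000–40,000 cells/well by doubling time. Percent growth given relative to drug-free untreated control and to cell number at time zero.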

The nature of data set [2]: Metabolic stability of the compound in human serum over 12 hrs by 31P-NMR analysis. The class given is ADME, cell-free. Put shortly: (§1)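 Prodrug dissolved in DMSO and added to 80% human serum/plasma with 20% D2O, final 2 mM unless stated otherwise. Samples held at 37 °C between timepoints. Read by 31P NMR (CPD, 500 scans), with 1H–31P HSQC where applicable. Peaks integrated and normalised to the phosphate peak at 0 ppm.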

Data set [3] can be described thus: Cytotoxicity against human LN-319 cells expressing ENO1 assessed as cell growth inhibition incubated for 6 days by cystal violet staining based analysis. The data set is classed as functional. The settings on record: LN-319, 144 h.
Data set [4] in a line: Metabolic stability of the compound in human serum measured over 16 hrs by 31P-NMR analysis. The class given is ADME, cell-free. Put shortly: as §1
A short description of data set [5]: Metabolic stability of the compound in human serum measured over 9 hrs by 31P-NMR analysis. The data set is classed as ADME, cell-free. The method in brief:
as §1

Data set [6] is described as follows: Metabolic stability of the compound in human serum measured over 366 hrs by 31P-NMR analysis. The class given is ADME, cell-free. The method in brief: as §1
Data set [7] can be described thus: Stability of compound in phosphate buffer at pH 7 incubated for 3 hrs. Particulars: pH 7, 3 h. The data set is classed as physicochemical. The method in brief: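 Stability followed by 31P NMR in 5 mM phosphate-buffered D2O at pH 7.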
Data set [8] is described as follows: Prodrug conversion in human plasma assessed as (1-hydroxy-2-oxopiperidin-3-yl) phosphonic acid formation measured after 3 hrs by 31P-NMR analysis. The data set is classed as ADME, cell-free. The method in brief: as §1
Data set [9] can be described thus: Stability of compound in culture media incubated for 72 hrs by 31P-NMR analysis. The class given is physicochemical. Put shortly: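 Prodrug (final 2 mM unless stated otherwise) in 80% DMEM with 20% D2O, kept at 37 °C between timepoints. Species followed by 31P NMR (CPD, 500 scans).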
Data set [10] in a line: Stability of compound in human serum incubated for 72 hrs by 31P-NMR analysis. The data set is classed as ADME, cell-free. The method in brief:
as §1

Data set [11] in a line: Stability of compound in human plasma incubated for 3 hrs by 31P-NMR analysis. The class given is ADME, cell-free. The method in brief: as §1

The structures appear in SMILES notation.

By IC50 is commonly meant the point on the concentration scale where inhibition reaches its midpoint.

Regarding `CC(C)(C)C(=O)OCOP(=O)(OCOC(=O)C(C)(C)C)C1CCCN(O)C1=O` (configuration not stated), the Activity in [1] was determined as 7.1%. In addition, in data set [2], the Stability result is “Unstable”.

Take `O=C1C(P(=O)(O)O)CCCN1O` (configuration not stated): the 50% inhibitory concentration (IC50) in [3] is 3000 µM.

In the case of `CC(C)(C)C(=O)OCOP(=O)(NCc1cccc(F)c1)C1CCCN(O)C1=O` (configuration not stated), in data set [3], the IC50 turned out to be 2.38 µM.

As for `CCCCCCCCCCCCNP(=O)(O)C1CCCN(O)C1=O` (configuration not stated), in [3], the half-inhibitory concentration (IC50) was > 100 µM.

For `CC(C)(C)C(=O)OCOP(N)(=O)C1CCCN(O)C1=O` (configuration not stated), the IC50 in data set [3] was determined as 426 µM.

For `CNP(=O)(OCOC(=O)C(C)(C)C)C1CCCN(O)C1=O` (configuration not stated), the half-maximal inhibitory concentration (IC50) in data set [3] is 5.4 µM.

On to `CCCCCCCCCCCCCCCCOCCCOP(=O)(O)C1CCCN(O)C1=O` (configuration not stated), for which, in [1], the Activity is 14%.

Regarding `N#CCOP(=O)(OC#N)C1CCCN(O)C1=O` (configuration not stated), the IC50 in data set [3] is > 100 µM.

For the molecule `CN(C)P(=O)(OCOC(=O)C(C)(C)C)C1CCCN(O)C1=O` (configuration not stated), in [3], the IC50 was 12.9 µM.

With `CC(C)OC(=O)[C@H](C)NP(=O)(Oc1ccccc1)C1CCCN(O)C1=O` (some centres not stated), the Stability entry in data set [4], in data set [5] and in data set [6] was “Stable” throughout.

Turning to `CC(C)OC(=O)[C@H](C)NP(=O)(N[C@@H](C)C(=O)OC(C)C)C1CCCN(O)C1=O` (some centres not stated), the IC50 in data set [3] was > 100 µM.

For `N#CCOP(=O)(NCc1ccccc1)C1CCCN(O)C1=O` (configuration not stated), in data set [3], the IC50 was 0.775 µM.

With `O=C1C(P(=O)(NCc2ccccc2)Oc2ccc(F)cc2)CCCN1O` (configuration not stated), in data set [3], the concentration for half-maximal inhibition (IC50) was > 100 µM.

With `CC(C)C(=O)ON1CCCC(P2(=O)OCc3ccccc3O2)C1=O` (configuration not stated), the Stability result is recorded as “Stable” in data set [7], “Stable” in data set [9], “Stable” in data set [10] and “Unstable” in data set [11]. Besides, in data set [8], the Drug metabolism entry is “Metabolite_Detected”.

On to `O=C1C(P(=O)(NCc2ccccc2)OCOC(=O)N2CCC(N3CCCCC3)CC2)CCCN1O` (configuration not stated), for which the IC50 in [3] is > 100 µM.

The values above are taken from ChEMBL document CHEMBL5104201, “Prodrugs of a 1-Hydroxy-2-oxopiperidin-3-yl Phosphonate Enolase Inhibitor for the Treatment of ENO1-Deleted Cancers” (J Med Chem, 2022).
